Active and inactive are the calls of the source.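 Rule for the calls, unless noted: active = fluorescence slope higher than the sample average by over 3 SD (cut at about -0.22 in these data, passing the limit was not always enough); inactive = the rest.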
Columns and labels:
[1] = inhibitors of TNFa-induced NFkB p65 translocation, primary screen, imaging, HUVEC, MLSMR starter and 10KST1 sets (AID 438;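 active = inhibition above 20% together with a positive visual image hit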;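 note: compound added about 3h40 before a 20 min TNFalpha stimulation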;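 for inhibition: signal is the nuclear over cytoplasmic p65 intensity ratio per well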); settings: HUVEC TNFa-induced p65 nuclear translocation; cell count: measured here: nuclei count (cytotoxicity indicator), at 2.08 µM; inhibition: at 2 µM, stronger effect = higher value, 0% TNFa-plus-vehicle, 100% no-TNFa wells
[2] = reduction of polyQ htt aggregates in cells – imaging, exon1htt(103Q)mCFP cells, high-content imaging, primary screen (AID 483;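 active = visual image review flags a hit and inhibition of aggregation exceeds 20%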;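 note: compound exposure lasted 3 days before fixation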;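 for nuclei count: percent of the per-plate median nuclei count of sample wells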); settings: exon1htt(103Q)mCFP cell line, aggregate imaging, at 2 µM; inhibition of aggregation: stronger effect = higher value; nuclei count: measured here: cell count, toxicity
[3] = endothelial E-selectin expression blockers – imaging, HUVEC, immunofluorescence, MLSMR starter and 10KST1 sets, primary screen (AID 487;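 active = visually confirmed hit in the image check and inhibition above 20%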;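 for inhibition: signal is fraction of cell area covered by stained E-selectin grains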;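 for nuclei count: 100% = median nuclei count of all wells on the same plate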); settings: HUVEC TNFalpha-induced E-selectin immunofluorescence imaging, at 2 µM; inhibition: stronger effect = higher value; nuclei count: measured here: cell number, toxicity
[4] = target: Voltage-gated potassium channel subunit beta-2 (Rattus norvegicus) (UniProt P62483); assay: inhibitors of rat Kvbeta2 reductase activity – biochemical, NADPH fluorescence, primary screen (AID 622); settings: recombinant KvBeta, 4-cyanobenzaldehyde reduction, at 10 µM, stronger effect = higher value;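 note: slope of raw intensity against log time taken from 70 to 1610 s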
Voltage-gated potassium channel subunit beta-2 (Rattus norvegicus), sequence (P62483 whole entry, looked up): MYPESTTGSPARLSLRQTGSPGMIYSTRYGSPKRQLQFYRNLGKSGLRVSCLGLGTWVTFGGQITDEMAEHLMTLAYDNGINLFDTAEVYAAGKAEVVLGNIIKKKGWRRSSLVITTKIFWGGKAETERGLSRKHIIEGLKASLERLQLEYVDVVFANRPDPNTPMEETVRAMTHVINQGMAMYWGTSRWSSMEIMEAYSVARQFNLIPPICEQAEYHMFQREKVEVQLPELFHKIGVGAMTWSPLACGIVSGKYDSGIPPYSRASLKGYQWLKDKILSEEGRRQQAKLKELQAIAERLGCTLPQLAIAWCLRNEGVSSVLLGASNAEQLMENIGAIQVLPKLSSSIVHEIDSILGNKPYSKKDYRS

[5] = target: Voltage-gated potassium channel subunit beta-2 (Rattus norvegicus) (UniProt P62483); assay: enhancers of rat Kvbeta2 NADPH turnover – biochemical, NADPH fluorescence, primary screen (AID 623;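 active = NADPH fluorescence slope more negative than the mean of all samples by about 3 SD, 99.7% confidence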;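 note: fluorescence intensity change per second fitted from 20 to 320 s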); settings: Recombinant KvBeta, NADPH fluorescence decrease slope, 10 min; at 10 µM; stronger effect = lower value
[6] = target: Alpha-2C adrenergic receptor (Homo sapiens) (UniProt P18825); assay: compounds altering alpha2C-coupled GIRK flux – cell-based, HEK293 alpha2C/GIRK1/2, thallium flux, primary screen (AID 624;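 active = fluorescence slope after compound addition differing from the mean of all screened samples at 99.7% confidence, in either direction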;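 note: slope of fluorescence ratio to pre-addition baseline per second over 15 to 24 s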); settings: thallium flux BTC fluorescence, at 10 µM, actives lie on both sides
Alpha-2C adrenergic receptor (Homo sapiens), sequence (P18825 whole entry, looked up): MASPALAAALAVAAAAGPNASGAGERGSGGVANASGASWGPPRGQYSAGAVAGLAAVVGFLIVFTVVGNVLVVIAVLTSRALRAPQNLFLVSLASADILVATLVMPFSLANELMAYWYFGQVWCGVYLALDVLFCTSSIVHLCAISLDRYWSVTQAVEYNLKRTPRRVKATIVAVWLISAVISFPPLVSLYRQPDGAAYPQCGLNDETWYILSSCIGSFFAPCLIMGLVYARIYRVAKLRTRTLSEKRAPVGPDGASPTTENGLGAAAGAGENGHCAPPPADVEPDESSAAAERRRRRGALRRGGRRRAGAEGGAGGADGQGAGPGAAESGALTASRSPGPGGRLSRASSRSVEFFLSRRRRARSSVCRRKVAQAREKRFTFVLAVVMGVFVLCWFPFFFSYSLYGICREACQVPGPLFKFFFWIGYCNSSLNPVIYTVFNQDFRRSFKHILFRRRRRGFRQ

[7] = inhibitors of larval lipid processing in zebrafish, primary screen, whole organism, PED6 fluorescence, gall bladder and intestine (AID 686;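 active = a full or partial loss of lipid-probe fluorescence in the fish gall bladder, intestine or both, judged by eye; inactive = no fluorescence loss, or compound toxic to the fish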;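 note: larvae 5 to 7 days old with five fish per well; signal comes from phospholipase A2 cleavage of quenched PED6 carried via bile; overnight exposure to compound and PED6 before scoring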); settings: Zebrafish larvae PED6 lipid processing, fluorescence scoring; screened at 20 µM (by protocol)
In short: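 Doses: 20 µM single dose. Test system: live zebrafish larvae aged 5-7 days, whole organism. Quantity: five larvae per well. Measured by: By-eye fluorescence microscopy. Reagent: ingested quenched lipid PED6 at 100 nM. Read-out: visual per-well fluorescence inhibition score. Times: overnight exposure of larvae to compound plus PED6.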

[8] = blockers of RIG-like receptor reporter activation – cell-based, Sendai virus stimulus, luciferase, 10K MLSCN set, TLR/RLR signaling modifier project, primary screen (AID 602276;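 active = inhibition at or above 50% at 10 µM; inactive = inhibition below 50%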;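 note: firefly luciferase from ISG56 promoter only with Renilla not read in this screen; 0% = Sendai virus plus DMSO and 100% = medium plus DMSO without virus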); settings: HEK293 RL24 IRF3 luciferase reporter, at 10 µM, stronger effect = higher value
[9] = TLR3 IRF3 reporter activation blockers – cell-based, poly I:C stimulus, luciferase, 10K MLSCN set, primary screen (AID 602277;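 active = inhibition of the reporter signal at or above 50%; inactive = inhibition below 50%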); settings: HEK293-TLR3 RL24 IRF3 luciferase reporter, at 10 µM, stronger effect = higher value

c1ccc(OCCCn2nnc(-c3ccncc3)n2)cc1
91.9%: nuclei count [2]
inactive: inhibition [1] -9.9% | inhibition of aggregation [2] 2.3% | inhibition [3] -57.3% | fluorescence slope [4] -0.454 | NADPH fluorescence slope [5] -2.7e-05 | slope [6] 0.00445 | outcome [7] | inhibition [8] 13.2% | inhibition [9] -7.55%
604: cell count [1]
114%: nuclei count [3]

CCCn1c(=O)c(C(=O)NCc2ccccn2)c(O)c2ccccc21
111%: nuclei count [2]
345: cell count [1]
inactive: inhibition [1] 4.2% | inhibition of aggregation [2] -20.9% | inhibition [3] -32.3% | fluorescence slope [4] -0.403 | NADPH fluorescence slope [5] -9e-05 | slope [6] 0.00521 | outcome [7] | inhibition [8] -22.2% | inhibition [9] -53.3%
108%: nuclei count [3]

Cc1nnc(NC(=O)CCC(=O)N2CCC(C)CC2)s1
120%: nuclei count [3]
inactive: inhibition [1] -2% | inhibition of aggregation [2] -13.9% | inhibition [3] -84.2% | fluorescence slope [4] -0.465 | NADPH fluorescence slope [5] -4.6e-05 | slope [6] 0.0059 | outcome [7] | inhibition [8] 12.2% | inhibition [9] 14%
355: cell count [1]
119%: nuclei count [2]

CCC1(C)Cc2c(sc3nc(SCC(=O)O)[nH]c(=O)c23)CO1 (configuration not stated)
114%: nuclei count [2]
inactive: inhibition [1] -14.6% | inhibition of aggregation [2] -5% | inhibition [3] -41% | fluorescence slope [4] -0.391 | NADPH fluorescence slope [5] -1.8e-05 | slope [6] 0.00549 | outcome [7] | inhibition [8] 1.92% | inhibition [9] 7.26%
104%: nuclei count [3]
549: cell count [1]

CCOc1nc(-c2ccccc2O)nc2ccccc12
116%: nuclei count [3]
104%: nuclei count [2]
inactive: inhibition [1] -3.1% | inhibition of aggregation [2] -11.6% | inhibition [3] -148% | fluorescence slope [4] -0.437 | NADPH fluorescence slope [5] -2.5e-05 | slope [6] 0.00628 | outcome [7] | inhibition [8] 6.19% | inhibition [9] 9.49%
716: cell count [1]

CCc1nnc(NC(=O)CSc2nc(-c3ccc(OC)cc3)ns2)s1
98.7%: nuclei count [3]
203: cell count [1]
82%: nuclei count [2]
inactive: inhibition [1] -10.4% | inhibition of aggregation [2] -17.4% | inhibition [3] -32.2% | fluorescence slope [4] -0.408 | NADPH fluorescence slope [5] 3.8e-06 | slope [6] 0.00688 | outcome [7] | inhibition [8] -36.8% | inhibition [9] -50.2%

O=C(CSc1n[nH]c(=O)[nH]c1=O)c1ccccc1
82%: nuclei count [2]
inactive: inhibition [1] -5.6% | inhibition of aggregation [2] 6.7% | inhibition [3] -33.2% | fluorescence slope [4] -0.34 | NADPH fluorescence slope [5] -4e-05 | slope [6] 0.00685 | outcome [7] | inhibition [8] 1.37% | inhibition [9] 0.379%
99.8%: nuclei count [3]
486: cell count [1]

O=C(Nc1ccccc1Cl)c1c(F)c(F)c(F)c(F)c1F
116%: nuclei count [3]
inactive: inhibition [1] 5.5% | inhibition of aggregation [2] 2.9% | inhibition [3] -166% | fluorescence slope [4] -0.479 | NADPH fluorescence slope [5] -3e-05 | slope [6] 0.00592 | outcome [7] | inhibition [8] -7.6% | inhibition [9] -12.7%
103%: nuclei count [2]
407: cell count [1]

Cc1nn(Cc2ccccc2)c2c1C(c1ccncc1)C(C#N)=C(N)O2 (configuration not stated)
97.3%: nuclei count [3]
273: cell count [1]
62.3%: nuclei count [2]
inactive: inhibition [1] -1.3% | inhibition of aggregation [2] 17.9% | inhibition [3] -58.9% | fluorescence slope [4] -0.381 | NADPH fluorescence slope [5] -5.9e-05 | slope [6] 0.0052 | outcome [7] | inhibition [8] 2.54% | inhibition [9] 0.489%

O=C(c1ccccc1)c1ccc(N2CCNCC2)cc1
inactive: inhibition [1] 4.3% | inhibition of aggregation [2] -14.4% | inhibition [3] 2.4% | fluorescence slope [4] -0.518 | NADPH fluorescence slope [5] 5.3e-06 | slope [6] 0.00569 | outcome [7] | inhibition [8] -41.5% | inhibition [9] -73.5%
102%: nuclei count [3]
395: cell count [1]
92.6%: nuclei count [2]

CSc1nnc(-c2cnccn2)n1Cc1ccccc1
101%: nuclei count [2]
121%: nuclei count [3]
386: cell count [1]
inactive: inhibition [1] 2.9% | inhibition of aggregation [2] -2.6% | inhibition [3] 5.7% | fluorescence slope [4] -0.481 | NADPH fluorescence slope [5] -5.6e-07 | slope [6] 0.00544 | outcome [7] | inhibition [8] -5.1% | inhibition [9] 2.59%

CC(C)(C)c1ccc(C(=O)N2CCC(C(=O)NCc3ccncc3)CC2)cc1
113%: nuclei count [3]
108%: nuclei count [2]
344: cell count [1]
inactive: inhibition [1] -5.2% | inhibition of aggregation [2] -12.2% | inhibition [3] -64.8% | fluorescence slope [4] -0.368 | NADPH fluorescence slope [5] -4.7e-05 | slope [6] 0.00471 | outcome [7] | inhibition [8] -14.5% | inhibition [9] -39%

CC(C(=O)NC(=O)NC1CCCCC1)N1CCN(c2ccccn2)CC1 (configuration not stated)
inactive: inhibition [1] -16.9% | inhibition of aggregation [2] 8.1% | inhibition [3] 0.2% | fluorescence slope [4] -0.397 | NADPH fluorescence slope [5] -4.4e-05 | slope [6] 0.00612 | outcome [7] | inhibition [8] 5.51% | inhibition [9] 9.31%
611: cell count [1]
107%: nuclei count [2]
134%: nuclei count [3]

Cn1c(=O)[nH]c(=O)c2c1nc(Br)n2CCCSc1nc2ccccc2o1
100%: nuclei count [3]
inactive: inhibition [1] -2.9% | inhibition of aggregation [2] -18.5% | inhibition [3] -8.4% | fluorescence slope [4] -0.352 | NADPH fluorescence slope [5] -6.5e-05 | slope [6] 0.00502 | outcome [7] | inhibition [8] 17.2% | inhibition [9] 9.4%
588: cell count [1]
112%: nuclei count [2]

COc1cccc(N2C(=O)N(c3ccccc3Cl)C3CS(=O)(=O)CC32)c1 (configuration not stated)
366: cell count [1]
122%: nuclei count [3]
118%: nuclei count [2]
inactive: inhibition [1] -0.4% | inhibition of aggregation [2] -6% | inhibition [3] -47.6% | fluorescence slope [4] -0.336 | NADPH fluorescence slope [5] -1.8e-05 | slope [6] 0.00497 | outcome [7] | inhibition [8] 15.6% | inhibition [9] 20%

CC(=O)Nc1c(O)n(C)c2ccccc12
104%: nuclei count [2]
100%: nuclei count [3]
inactive: inhibition [1] -24.1% | inhibition of aggregation [2] 4.1% | inhibition [3] 25.2% | fluorescence slope [4] -0.445 | NADPH fluorescence slope [5] 3.6e-05 | slope [6] 0.00514 | outcome [7] | inhibition [8] -8.37% | inhibition [9] 2.01%
638: cell count [1]

Cc1ccc(CS(=O)(=O)Cc2ccc(C(=O)NCc3ccccn3)o2)cc1
93.1%: nuclei count [3]
inactive: inhibition [1] 6% | inhibition of aggregation [2] -2.9% | inhibition [3] 8.5% | fluorescence slope [4] -0.18 | NADPH fluorescence slope [5] -2.3e-05 | slope [6] 0.00535 | outcome [7] | inhibition [8] 12% | inhibition [9] 7.77%
454: cell count [1]
102%: nuclei count [2]

CC1CN(C(=O)CSc2ncnc3sccc23)CC(C)O1 (configuration not stated)
inactive: inhibition [1] -0.9% | inhibition of aggregation [2] -13.4% | inhibition [3] -1.1% | fluorescence slope [4] -0.469 | NADPH fluorescence slope [5] -2.6e-05 | slope [6] 0.0052 | outcome [7] | inhibition [8] 10.7% | inhibition [9] 11%
98.3%: nuclei count [2]
356: cell count [1]
102%: nuclei count [3]

Cc1c(CNCc2cccs2)c(C(=O)O)c(C)n1Cc1ccccc1
115%: nuclei count [2]
inactive: inhibition [1] 5.5% | inhibition of aggregation [2] 3.1% | inhibition [3] -30.9% | fluorescence slope [4] -0.454 | NADPH fluorescence slope [5] -7.6e-05 | slope [6] 0.00618 | outcome [7] | inhibition [8] 18.8% | inhibition [9] 17%
451: cell count [1]
101%: nuclei count [3]

CCCCCCC(c1c(C)n(C)n(-c2ccccc2)c1=O)c1c(C)n(C)n(-c2ccccc2)c1=O
272: cell count [1]
59.4%: nuclei count [2]
102%: nuclei count [3]
inactive: inhibition [1] -12.6% | inhibition of aggregation [2] 21% | inhibition [3] -39.4% | fluorescence slope [4] -0.407 | NADPH fluorescence slope [5] -5e-05 | slope [6] 0.00514 | outcome [7] | inhibition [8] 7.89% | inhibition [9] 7.24%

COc1ccc(CCN(Cc2cc3cccc(C)c3[nH]c2=O)C(=O)N2CCCC2)cc1OC
inactive: inhibition [1] 2.1% | inhibition of aggregation [2] 8.7% | inhibition [3] 11.6% | fluorescence slope [4] -0.458 | NADPH fluorescence slope [5] -8.2e-05 | slope [6] 0.00488 | outcome [7] | inhibition [8] 10.3% | inhibition [9] 16.5%
207: cell count [1]
94.8%: nuclei count [2]
91.3%: nuclei count [3]
